From ChEMBL document CHEMBL1136142, “Synthesis, biological evaluation and DNA binding properties of novel bleomycin analogues” (Bioorg Med Chem Lett, 2003)

Experiments:
HeLa = experiment: In vitro antitumor activity against HeLa cell lines by using MTT assay; format: functional, cell-based; settings: Homo sapiens
Procedure, shortened: (§1)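 Tetrazolium salt (MTT) read-out of in vitro growth inhibition; the reported value is the concentration producing 50% inhibition (IC50).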

BGC-823 = experiment: In vitro antitumor activity against BGC-823 cell lines by using MTT assay; format: functional, cell-based; settings: Homo sapiens; procedure, shortened: as §1

Compound | IC50 (HeLa) [µM] | IC50 (BGC-823) [µM]
CCC(=O)NCCCCNCCCNC(=O)c1csc(-c2csc(CCNC(=O)[C@@H](NC(=O)[C@@H](C)C(O)C(C)NC(=O)[C@@H](NC(=O)c3nc([C@H](CC(N)=O)NCC(N)C(N)=O)nc(N)c3C)[C@@H](O[C@@H]3O[C@@H](CO)[C@@H](O)[C@@H](O)[C@@H]3O[C@H]3O[C@H](CO)[C@@H](O)[C@H](OC(N)=O)[C@@H]3O)c3c[nH]cn3)[C@@H](C)O)n2)n1 (some centres undefined) | 14.4 | 6.46
Cc1c(N)nc([C@H](CC(N)=O)NCC(N)C(N)=O)nc1C(=O)N[C@H](C(=O)NC(C)C(O)[C@H](C)C(=O)N[C@H](C(=O)NCCc1nc(-c2nc(C(=O)NCCCNCCCCNC(=O)c3ccccc3)cs2)cs1)[C@@H](C)O)[C@@H](O[C@@H]1O[C@@H](CO)[C@@H](O)[C@@H](O)[C@@H]1O[C@H]1O[C@H](CO)[C@@H](O)[C@H](OC(N)=O)[C@@H]1O)c1c[nH]cn1 (some centres undefined) | 11.7 | 7.46
Cc1c(N)nc([C@H](CC(N)=O)NCC(N)C(N)=O)nc1C(=O)N[C@H](C(=O)NC(C)C(O)[C@H](C)C(=O)N[C@H](C(=O)NCCc1nc(-c2nc(C(=O)NCCCNCCCCNC(=O)c3ccccn3)cs2)cs1)[C@@H](C)O)[C@@H](O[C@@H]1O[C@@H](CO)[C@@H](O)[C@@H](O)[C@@H]1O[C@H]1O[C@H](CO)[C@@H](O)[C@H](OC(N)=O)[C@@H]1O)c1c[nH]cn1 (some centres undefined) | 14.8 | 10.8
Cc1c(N)nc([C@H](CC(N)=O)NCC(N)C(N)=O)nc1C(=O)N[C@H](C(=O)NC(C)C(O)[C@H](C)C(=O)N[C@H](C(=O)NCCc1nc(-c2nc(C(=O)NCCC[S+](C)C)cs2)cs1)[C@@H](C)O)[C@@H](O[C@@H]1O[C@@H](CO)[C@@H](O)[C@H](O)[C@@H]1O[C@H]1O[C@H](CO)[C@@H](O)[C@H](OC(N)=O)[C@@H]1O)c1c[nH]cn1 (some centres undefined) | 16.2 | 10.1
CCCC(=O)NCCCCNCCCNC(=O)c1csc(-c2csc(CCNC(=O)[C@@H](NC(=O)[C@@H](C)C(O)C(C)NC(=O)[C@@H](NC(=O)c3nc([C@H](CC(N)=O)NCC(N)C(N)=O)nc(N)c3C)[C@@H](O[C@@H]3O[C@@H](CO)[C@@H](O)[C@@H](O)[C@@H]3OC3O[C@H](CO)[C@@H](O)[C@H](OC(N)=O)[C@@H]3O)c3c[nH]cn3)[C@@H](C)O)n2)n1 (some centres undefined) | 13.8 | 2.62
Cc1c(N)nc([C@H](CC(N)=O)NCC(N)C(N)=O)nc1C(=O)N[C@H](C(=O)NC(C)C(O)[C@H](C)C(=O)N[C@H](C(=O)NCCc1nc(-c2nc(C(=O)NCCCNCCCCNC=O)cs2)cs1)[C@@H](C)O)[C@@H](O[C@@H]1O[C@@H](CO)[C@@H](O)[C@@H](O)[C@@H]1O[C@H]1O[C@H](CO)[C@@H](O)[C@H](OC(N)=O)[C@@H]1O)c1c[nH]cn1 (some centres undefined) | 12.2 | 31
CC(=O)NCCCCNCCCNC(=O)c1csc(-c2csc(CCNC(=O)[C@@H](NC(=O)[C@@H](C)C(O)C(C)NC(=O)[C@@H](NC(=O)c3nc([C@H](CC(N)=O)NCC(N)C(N)=O)nc(N)c3C)[C@@H](O[C@@H]3O[C@@H](CO)[C@@H](O)[C@@H](O)[C@@H]3O[C@H]3O[C@H](CO)[C@@H](O)[C@H](OC(N)=O)[C@@H]3O)c3c[nH]cn3)[C@@H](C)O)n2)n1 (some centres undefined) | 15.3 | 22.1
